Screening data deposited in PubChem by several laboratories.
STAT3 inh – IL-6 driven STAT3 reporter inhibitors, primary screen, U3A cells, luciferase, luminescence, MLSCN library | IL-6 STAT3-luciferase reporter; host cell line lacks STAT1 | inhibition, % at 5.5 µM | 190,000 compounds, 0.89% hits;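 active = inhibition above the mean inhibition across all screened compounds plus 3 SD, cut at about 44% in these data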;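 also: 0% = DMSO only wells and 100% = 100 µM nifuroxazide control wells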
TRAIL sens C8 – viability loss with TRAIL in NB7+C8 cells, primary screen, TRAIL sensitizer project, cell-based, ATPlite luminescence | AID 624354, 2012 | 360,000 compounds, 1% hits | inhibition (viability loss, TRAIL sensitization), % at 10 µM;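 active = compounds causing at least 50% loss of cell viability in the single-dose screen, relative to plate controls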
HSP90 refold inh – HSP90 inhibitors, primary screen, cell lysate, luminescence. 290,000 compounds, 0.91% hits. inhibition, % at 5.6 µM. Rabbit reticulocyte lysate, luciferase refolding luminescence, 3 h. AID 1789, 2009;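 active = inhibition above the screen-wide mean plus 3 SD, computed separately per campaign, cut at about 16% in these data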;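 also: 0% = DMSO wells and 100% = 60 µM geldanamycin wells; inhibitors lower the luminescence because luciferase stays unfolded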
FLuc act counter – FLuc activators, initial screening, artefact control for FLuc-dependent activation tests, biochemical, ATPlite luminescence | activation factor at 10 µM | AID 1027, 2008 | ATPlite luciferase biochemical, 10 min; 0 = ATP-free wells, 1 = DMSO control | 200,000 tested, under 10 active | Luciferin 4-monooxygenase (Photinus pyralis), P08659;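 active = luciferase activation factor, scaled between plate controls, of at least 2 with compound at 10 µM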
Target sequence (P08659 whole entry, looked up): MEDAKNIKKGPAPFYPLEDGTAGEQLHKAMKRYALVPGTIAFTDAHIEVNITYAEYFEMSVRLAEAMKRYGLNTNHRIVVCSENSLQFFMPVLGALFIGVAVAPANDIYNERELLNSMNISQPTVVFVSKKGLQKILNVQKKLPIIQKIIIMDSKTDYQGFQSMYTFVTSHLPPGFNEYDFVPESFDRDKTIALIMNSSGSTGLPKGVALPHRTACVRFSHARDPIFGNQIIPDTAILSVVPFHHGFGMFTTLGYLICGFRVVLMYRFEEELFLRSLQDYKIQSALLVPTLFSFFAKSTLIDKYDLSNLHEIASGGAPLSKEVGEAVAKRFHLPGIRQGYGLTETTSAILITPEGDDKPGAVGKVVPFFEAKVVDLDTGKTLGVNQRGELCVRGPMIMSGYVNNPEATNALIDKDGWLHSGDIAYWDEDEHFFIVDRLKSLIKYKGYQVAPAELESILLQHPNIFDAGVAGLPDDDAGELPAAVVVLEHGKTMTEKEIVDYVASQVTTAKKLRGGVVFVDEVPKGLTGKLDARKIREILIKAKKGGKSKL
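System: Luciferase/luciferin detection reagent, cell-free biochemical luciferase assay | Medium: PBS buffer for ATP | Dosing: Test compounds dosed from 2 mM stocks in 100% DMSO | Timing: 10 min at ambient temperature | Signal: Luminescence measurement of luciferase light output | Evaluation: Luciferase activation, seen as luminescence increase over controls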
FLuc inh counter – firefly luciferase enzyme inhibitors, primary screen, artefact control for luciferase-based inhibitor screens, biochemical, luminescence, ATPLite | Luciferin 4-monooxygenase (Photinus pyralis), P08659 | 10 min | inhibition, % at 10 µM | 200,000 compounds, 1.5% hits;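 active = inhibition above about 50% when tested at 10 µM, limit read from the data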
PPC-1+TRAIL kill – compounds killing PPC-1 cancer cells with TRAIL present, primary screen, TRAIL potentiator project, ATPLite luminescence, uHTS; AID 1443, 2008; 220,000 compounds, 0.41% hits; cell killing (% activity), % at 4 µM or 5 µM; PPC-1 cells + TRAIL, ATPLite viability luminescence;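 active = cell killing above 50% in the first pass at 4 µM, then a duplicate retest at 5 µM averaging 50% or more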;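 also: plate controls were cells with TRAIL plus DMSO for no effect and medium-only wells lacking cells for full effect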
HSP90 inh confirm – HSP90 inhibitors, confirmation, cell lysate, luminescence; shares compounds with HSP90 refold inh; rabbit reticulocyte lysate, luciferase refolding luminescence, 3 h; inhibition, % at 5.9 µM; 2,300 compounds, 64% hits; AID 1846, 2009; in the data active = inhibition above about 18%;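 also: 0% = vehicle wells and 100% = reference inhibitor wells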
luciferase ctr – firefly luciferase inhibitors, HSP90 counter-screen, confirmation, artefact control for HSP90 inhibitor project, biochemical, luminescence, triplicate | shares compounds with HSP90 refold inh | purified native firefly luciferase | inhibition, % at 5.9 µM | 2,300 compounds, 48% hits;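 active = inhibition above the mean inhibition of all tested sample wells plus 3 SD, cut at about 10% in these data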;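 also: 0% = DMSO with luciferase and 100% = wells lacking luciferase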
The depositor's hits bear a star; . = no result shown. Shown are actives, neighbours in structure and some others; about 2.2% of the full set was active somewhere.

SMILES | STAT3 inh | TRAIL sens C8 | HSP90 refold inh | FLuc act counter | FLuc inh counter | PPC-1+TRAIL kill | HSP90 inh confirm | luciferase ctr
Cc1[nH]n(-c2ccccc2)c(=O)c1C(C[N+](=O)[O-])c1ccccc1Cl (stereo unspecified) | -2 | -10 | 0 | 1 | -4 | 13 | . | .
O=C(O)CCC(=O)Nc1nnc(C(F)(F)F)s1 | 10 | -3 | 2 | 1.1 | -11 | 5 | . | .
O=C(c1cc(-c2ccc(Cl)cc2Cl)on1)N1CCCC1 | . | 67* | 37* | . | . | . | 55* | 57*
COc1cccc(CNc2ccccn2)c1O | . | -3 | -1 | . | . | . | . | .
Cc1ccsc1C(=O)Nc1nc2ccccc2[nH]1 | . | 60* | 22* | . | . | 41 | 38* | 29*
CC(C)c1ccc(C(=O)NC2=NCCS2)cc1 | 34 | 70* | 18* | 0.2 | 84* | 46 | 42* | 38*
O=c1cc(-c2ccco2)oc2ccc(Cl)cc12 | 15 | 29 | -1 | 1 | -1 | 13 | . | .
O=C(CCCc1ccccc1)Nc1cccc(C(=O)O)c1 | 73* | 13 | 61* | 0.9 | 14 | 19 | 71* | 75*
O=C(CN(Cc1ccco1)C(=O)CNS(=O)(=O)c1ccc(Cl)cc1)NCc1ccco1 | . | -16 | 55* | . | . | . | -2 | -8
Nc1cccc2c1C(=O)N(CCOc1ccccc1F)C2=O | . | -1 | 30* | . | . | . | 51* | 45*
O=C(Nc1cccc(-c2nc3ccccc3s2)c1)c1cccs1 | 1 | 0 | -7 | 1 | 2 | 0 | . | .
O=C(CCCSc1ccc(Cl)cc1)Nc1cc(S(=O)(=O)N2CCOCC2)ccc1O | . | -9 | . | . | . | . | . | .
Cc1c(C(=O)O)cccc1-c1ccc(/C=N/n2cnnc2)o1 | . | -1 | 18* | . | . | . | 20* | 8
CCCOc1ccc(C(=O)Nc2ccc(S(=O)(=O)NC3=NCCCCC3)cc2)cc1 | . | 18 | . | . | . | . | . | .
Cc1ccc(NC(=S)c2nc3ccccc3[nH]2)cc1 | 37 | 77* | 19* | 0.2 | 83* | 45 | 23* | 7
Oc1cccc(C=Nc2cccc3ccccc23)c1O | . | 29 | 23* | . | . | . | 3 | -4
O=C(NNC(=S)NC(=O)c1cccnc1)c1ccc(F)cc1 | . | 16 | 28* | . | . | 3 | 1 | -2
O=C(Nc1nnc([C@H]2C[C@H](O)[C@@H](CO)O2)s1)c1cccc(Oc2ccccc2)c1 | . | -6 | . | . | . | . | . | .
C=CCc1ccc(OCCn2nnc3ccccc32)c(OC)c1 | . | 6 | 1 | . | . | . | . | .
COc1ccc(C[C@H]2CN3C(=NC[C@@H]3C(C)C)N2CCNC(=O)c2ccc(C)c(Br)c2)cc1 | . | 31 | 18* | 1.1 | -6 | 16 | 3 | -7
Cc1cccc(OCCCC(=O)Nc2ccc(S(=O)(=O)Nc3ncccn3)cc2)c1C | . | 0 | 25* | . | . | . | 1 | -5
O=C(N/N=C/c1cccnc1)NC12CC3CC(CC(C3)C1)C2 | . | -5 | 32* | . | . | 2 | 6 | 1
C[C@H](NC(=O)[C@@H]1CCCN1C(=O)[C@@H]1CCCN1C(=O)c1cccs1)c1ccccc1 | . | 3 | . | . | . | . | . | .
COc1ccc(C(=O)O)cc1S(=O)(=O)N1CCN(c2ccccn2)CC1 | . | -1 | 17* | . | . | . | -7 | -13
Cc1ccc(C(=O)CN2/C(=C(\O)c3ccccc3)C(=O)c3ccccc3S2(=O)=O)c(C)c1 | -16 | 28 | 40* | 1 | 1 | 13 | 14 | 0
SMILES | STAT3 inh | TRAIL sens C8 | HSP90 refold inh | FLuc act counter | FLuc inh counter | PPC-1+TRAIL kill | HSP90 inh confirm | luciferase ctr
Cc1nn(CC(=O)N2CCN(c3ccc(Cl)cc3)CC2)c(=O)c2cccn12 | . | -3 | 3 | . | . | . | . | .
N#C/C(=C\c1cccn1S(=O)(=O)c1ccccc1)S(=O)(=O)c1ccc(F)cc1 | . | 9 | . | . | . | . | . | .
CN1C[C@@H]2[C@@H]3C(=O)N(C)C(=O)[C@@H]3[C@](C)(C1=O)N2C(=O)c1ccccc1 | . | -5 | . | . | . | . | . | .
Cc1nc2ccccc2c(=O)n1/N=C/c1c(O)ccc2ccccc12 | 3 | 8 | -3 | 1 | -5 | 34 | . | .
CCOC(=O)C1=C[C@@H](C(C)(C)C)N(S(=O)(=O)c2ccc(C)cc2)[C@H]1c1ccc(F)cc1 | . | 20 | . | . | . | . | . | .
COc1cccc(C(=O)Nc2ccccc2NC(=O)c2cccc(OC)c2)c1 | . | -13 | -6 | . | . | . | . | .
O=C(Nc1nc(-c2ccc3c(c2)OCCO3)cs1)c1ccco1 | . | 47 | 18* | . | . | . | 20* | 9.9*
CC1=CC(=O)c2ccccc2C1=O | -18 | 2 | 4 | 1 | -2 | 35 | . | .
COc1ccc2oc(C(=O)Nc3nc4ccc(S(C)(=O)=O)cc4s3)c(C)c2c1 | . | 5 | . | . | . | . | . | .
Cc1cc(C)cc(-n2ncc3c2CCCC3NC(=O)CCN2CCCC2=O)c1 (stereo unspecified) | . | -9 | -6 | . | . | . | . | .
Cc1cnc(NS(=O)(=O)c2ccc(N)cc2)nc1-c1ccccc1O | . | 11 | . | . | . | . | . | .
COc1ccc(Cl)cc1C(=O)Nc1nc2ccccc2[nH]1 | . | 81* | 71* | . | . | . | 87* | 77*
CCN(CC)S(=O)(=O)c1ccc(C)c(NC(=O)CN2CCN(Cc3ccccc3)CC2)c1 | . | -7 | 29* | . | . | 8 | 5 | -1
O=[N+]([O-])c1cccc(-c2cc3cccc[n+]3cc2-c2cccc([N+](=O)[O-])c2)c1 | -3 | -11 | 4 | 1.1 | -8 | 7 | . | .
COc1ccc(-c2cn3c(C)c(C(=O)NCCN4CCOCC4)sc3n2)cc1 | -34 | -3 | 73* | 1 | 0 | 15 | 69* | -2
COc1ccc(OC)c(C(C)NC(=O)C(C)n2cc([N+](=O)[O-])cn2)c1 (stereo unspecified) | . | -7 | . | . | . | . | . | .
O=C(O)c1ccc(Oc2c(C(F)(F)F)oc3cc(O)ccc3c2=O)cc1 | 1 | 15 | 31* | 1.1 | -5 | 23 | 1 | -3
O=C(O)c1ccc(-c2ccc(-c3ccccc3)cc2)s1 | . | 34 | 94* | . | . | . | 93* | 83*
O=C(NCC1CC1)c1cc2c(c(-c3cccc(-c4ccccc4F)c3)n1)[C@@H](CCO)N(C(=O)CC1CC1)C2 | . | 15 | . | . | . | . | . | .
Cc1ccc(C)c(S(=O)(=O)N2CCC(c3nc4c(nnn4Cc4ccc5c(c4)OCCO5)c(=O)[nH]3)CC2)c1 | . | 9 | 21* | . | . | . | 25* | -4
COc1ccc2[nH]c(-c3ccc(C)cc3)cc(=O)c2c1 | 40 | 85* | 25* | 0.1 | 93* | 73* | 56* | 33*
Clc1cccc(-c2ccc(CNCCCN3CCOCC3)o2)c1 | 4 | 1 | 27* | 1.1 | -6 | 2 | 1 | -4
COc1cccc(-c2nc(CS(=O)(=O)CC(=O)NCCCN3CCc4ccccc4C3)c(C)o2)c1 | -7 | 5 | -3 | 1.1 | -5 | 9 | . | .
O=[N+]([O-])/C(=C\Nc1ccc(F)cc1F)S(=O)(=O)c1ccccc1 | . | 33 | 2 | . | . | . | . | .
